Experimental data as given in ChEMBL document CHEMBL3758076, “Azaphilones from an Acid Mine Extremophile Strain of a Pleurostomophora sp” (J Nat Prod, 2015).
The source made the active and inactive calls. The rule behind the calls is not given here.

What was measured:
SR [1] = assay: Cytotoxicity against human SR cells at 1 to 10 uM after 72 hrs by Alamar Blue viability assay; type: functional, cell-based
MOLT-4 [2] = assay: Cytotoxicity against human MOLT4 cells at 1 to 10 uM after 72 hrs by Alamar Blue viability assay; type: functional, cell-based
LOX IMVI [3] = assay: Cytotoxicity against human LOXIMVI cells at 1 to 10 uM after 72 hrs by Alamar Blue viability assay; type: functional, cell-based
MOLT-4 [4] = assay: (§1) Cytotoxicity against human MOLT4 cells after 96 hrs by Hoechst-staining based nuclei image analysis; type: functional
RPMI-8226 [5] = assay: Cytotoxicity against human RPMI8226 cells at 1 to 10 uM after 72 hrs by Alamar Blue viability assay; type: functional, cell-based
RPMI-8226 [6] = assay: (§2) Cytotoxicity against human RPMI8226 cells after 96 hrs by Hoechst-staining based nuclei image analysis; type: functional
CCRF-CEM [7] = assay: Cytotoxicity against human CCRF-CEM cells at 1 to 10 uM after 72 hrs by Alamar Blue viability assay; type: functional, cell-based
LOX IMVI [8] = assay: Cytotoxicity against human LOXIMVI cells after 96 hrs by Hoechst-staining based nuclei image analysis; type: functional
SR [9] = assay: Cytotoxicity against human SR cells after 96 hrs by Hoechst-staining based nuclei image analysis; type: functional
Stromelysin-1 = Stromelysin-1 (Homo sapiens, UniProt P08254); assay: Inhibition of MMP-3 (unknown origin)
THP-1 [10] = assay: Antiinflammatory activity in human THP1 cells assessed as suppression of LPS and TiO2-induced IL-6 production at 10 uM after 24 hrs by induced inflammasome assay; type: functional, cell-based
Method in brief: (§3)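 THP-1 cells stimulated with bacterial LPS plus titanium dioxide (TiO2) to drive proinflammatory cytokine output and NLRP3 inflammasome assembly. Compounds were added to the induced cells, and IL-6, IL-33, TNF-α and IL-1β production was then measured.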

Caspase-1 = target: T1, Caspase-1 (Homo sapiens, UniProt P29466); assay: Inhibition of caspase-1 (unknown origin)
T1 sequence (P29466 whole entry): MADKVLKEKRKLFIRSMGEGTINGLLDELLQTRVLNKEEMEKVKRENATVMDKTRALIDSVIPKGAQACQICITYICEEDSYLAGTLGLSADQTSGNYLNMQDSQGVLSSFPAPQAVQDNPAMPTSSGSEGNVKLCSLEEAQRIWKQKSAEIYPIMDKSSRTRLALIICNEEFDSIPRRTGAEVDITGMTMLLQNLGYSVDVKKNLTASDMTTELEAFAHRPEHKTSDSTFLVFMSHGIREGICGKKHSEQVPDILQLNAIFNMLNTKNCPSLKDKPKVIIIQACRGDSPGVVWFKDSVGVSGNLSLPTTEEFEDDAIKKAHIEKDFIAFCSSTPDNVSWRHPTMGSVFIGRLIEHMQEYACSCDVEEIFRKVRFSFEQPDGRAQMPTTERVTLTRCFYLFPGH

THP-1 [11] = assay: Antiinflammatory activity against human THP1 cells assessed as suppression of LPS and TiO2-induced TNF-alpha production at 100 uM after 24 hrs by induced inflammasome assay; type: functional, cell-based; method in brief: as §3
THP-1 [12] = assay: Antiinflammatory activity in human THP1 cells assessed as suppression of LPS and TiO2-induced IL-1beta production at 100 uM after 24 hrs by induced inflammasome assay; type: functional, cell-based; method in brief: as §3
THP-1 [13] = assay: (§4) Antiinflammatory activity in human THP1 cells assessed as suppression of LPS and TiO2-induced IL-1beta production at 10 uM after 24 hrs by induced inflammasome assay; type: functional; method in brief: as §3
THP-1 [14] = assay: Antiinflammatory activity against human THP1 cells assessed as suppression of LPS and TiO2-induced IL-6 production at 100 uM after 24 hrs by induced inflammasome assay; type: functional, cell-based; method in brief: as §3
THP-1 [15] = assay: Antiinflammatory activity in human THP1 cells assessed as suppression of LPS and TiO2-induced IL-33 production at 10 uM after 24 hrs by induced inflammasome assay; type: functional, cell-based; method in brief: as §3
THP-1 [16] = assay: Antiinflammatory activity against human THP1 cells assessed as suppression of LPS and TiO2-induced IL-33 production at 100 uM after 24 hrs by induced inflammasome assay; type: functional, cell-based; method in brief: as §3
THP-1 [17] = assay: (§5) Antiinflammatory activity in human THP1 cells assessed as suppression of LPS and TiO2-induced TNF-alpha production at 10 uM after 24 hrs by induced inflammasome assay; type: functional; method in brief: as §3
CCRF-CEM [18] = assay: Cytotoxicity against human CCRF-CEM cells after 96 hrs by Hoechst-staining based nuclei image analysis; type: functional
CCRF-CEM [19] = assay: Cytotoxicity against human CCRF-CEM cells after 72 hrs by Alamar Blue viability assay; type: functional
[20] = Cytotoxicity against human RPMI8226 cells after 72 hrs by Alamar Blue viability assay; type: functional; conditions: RPMI-8226, 72 h
Y79 [21] = assay: Cytotoxicity against human Y79 cells after 72 hrs by Alamar Blue viability assay; type: functional, cell-based; conditions: Y79, 72 h
[22] = Cytotoxicity against human MOLT4 cells after 72 hrs by Alamar Blue viability assay; type: functional; conditions: MOLT-4, 72 h
[23] = as §4; type: functional, THP-1; method in brief: as §3
[24] = as §1; type: functional; conditions: MOLT-4, 96 h
SR [25] = assay: Cytotoxicity against human SR cells after 72 hrs by Alamar Blue viability assay; type: functional
[26] = as §2; type: functional; conditions: RPMI-8226, 96 h
[27] = as §5; type: functional, THP-1; method in brief: as §3
[28] = Cytotoxicity against human LOXIMVI cells after 72 hrs by Alamar Blue viability assay; type: functional; conditions: LOX IMVI
Y79 [29] = assay: Cytotoxicity against human Y79 cells after 96 hrs by Hoechst-staining based nuclei image analysis; type: functional, cell-based; conditions: Y79, 96 h

Stromelysin-1, sequence (P08254 whole entry): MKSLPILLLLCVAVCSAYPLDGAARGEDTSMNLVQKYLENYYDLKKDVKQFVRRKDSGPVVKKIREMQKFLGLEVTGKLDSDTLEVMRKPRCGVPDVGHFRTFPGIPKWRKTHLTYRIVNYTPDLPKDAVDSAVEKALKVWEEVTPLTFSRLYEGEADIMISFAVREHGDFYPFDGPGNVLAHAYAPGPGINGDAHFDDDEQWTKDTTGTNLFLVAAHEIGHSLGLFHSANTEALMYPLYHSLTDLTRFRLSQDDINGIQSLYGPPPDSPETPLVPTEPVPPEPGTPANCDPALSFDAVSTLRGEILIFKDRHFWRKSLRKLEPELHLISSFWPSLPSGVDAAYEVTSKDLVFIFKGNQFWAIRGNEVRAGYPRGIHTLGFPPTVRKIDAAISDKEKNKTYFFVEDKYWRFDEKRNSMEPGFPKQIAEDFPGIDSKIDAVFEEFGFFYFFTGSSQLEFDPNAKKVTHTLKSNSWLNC

Compound: CCCCCCCCCC(=O)C[C@@H]1C2=COC(C[C@H](C)O)=CC2=CC(=O)[C@]1(C)O
- Activity (SR [1]): inactive
- Activity (MOLT-4 [2]): inactive
- Activity (LOX IMVI [3]): inactive
- Activity (MOLT-4 [4]): inactive
- Activity (RPMI-8226 [5]): inactive
- Activity (RPMI-8226 [6]): inactive
- Activity (CCRF-CEM [7]): inactive
- Activity (LOX IMVI [8]): inactive
- Activity (SR [9]): inactive

Compound: CCCCCCCCCC(=O)[C@@H]1C(=O)O[C@@]2(C)C(=O)C=C3C=C(C[C@H](C)O)OC=C3[C@@H]12
- IC50 (Stromelysin-1): 130 µM
- Activity (SR [1]): inactive
- Activity (THP-1 [10]): inactive
- IC50 (Caspase-1): 150 µM
- Activity (MOLT-4 [2]): inactive
- Activity (THP-1 [11]): Active
- Activity (LOX IMVI [3]): inactive
- Activity (THP-1 [12]): Active
- Activity (THP-1 [13]): inactive
- Activity (THP-1 [14]): Active
- Activity (THP-1 [15]): inactive
- Activity (THP-1 [16]): Active
- Activity (MOLT-4 [4]): inactive
- Activity (RPMI-8226 [5]): inactive
- Activity (RPMI-8226 [6]): inactive
- Activity (THP-1 [17]): inactive
- Activity (CCRF-CEM [7]): inactive
- Activity (LOX IMVI [8]): inactive
- Activity (SR [9]): inactive

Compound: CCCCCCCCCC(=O)[C@@]12O[C@@]13C1=COC(C[C@H](C)O)=CC1=CC(=O)[C@]3(C)OC2=O
- GI90 (CCRF-CEM [18]): 10 µM
- IC50 (Stromelysin-1): 15 µM
- GI90 (CCRF-CEM [19]): 10 µM
- Activity (THP-1 [10]): Active
- IC50 (Caspase-1): 25 µM
- GI50 [20]: 10 µM
- IC50 (Y79 [21]): 1.1 µM
- GI50 [22]: 10 µM
- Activity [23]: 95%
- Activity (THP-1 [15]): Active
- GI50 [24]: 10 µM
- GI50 (SR [25]): 10 µM
- GI50 [26]: 10 µM
- Activity [27]: 95%
- GI50 (SR [9]): 10 µM
- GI50 [28]: 10 µM
- IC50 (Y79 [29]): 1.1 µM

Compound: CCCCCCCCCC(=O)C1=C2C=C3C=C(C[C@H](C)O)N(CCO)C=C3C(=O)[C@]2(C)OC1=O
- IC50 (Stromelysin-1): 45 µM
- IC50 (Caspase-1): 50 µM
